Data set [1] has as its system Mus musculus. The experiment in a line: Antinociceptive effect in intrathecally dosed ICR-CD1 mouse by tail flick test. In kind it is functional. An outline of the steps:
(§1)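 Male ICR-CD1 mice (17–25 g), conscious, dosed intrathecally in 5 μl (10% DMSO stock diluted to ≤1% DMSO). Radiant-heat tail-flick; %MPE = (test−control)/(10−control)×100 with 10 s cutoff. Peak antinociception located by time course at 10, 20, 30, 60 min. ≥3 groups of 8–10 mice per curve, mice used once; ED50 with 95% CI by nonlinear regression.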

Data set [2] has as its target Delta-type opioid receptor (Homo sapiens) (UniProt P41143). The experiment in a line: Agonist activity at human delta opioid receptor expressed in HEK cells assessed as induction of intracellular calcium release by FLIPR assay. In kind it is functional, cell-based. As to conditions: HEK293. An outline of the steps:
(§2)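 HEK-293 cells stably carrying chimeric Δ6-Gαqi4-myr (zeocin selection, DMEM+10% FBS, 37 °C, 10% CO2) transiently transfected with opioid receptor DNA (200 ng/20,000 cells); seeded 24 h later; day 3 loaded with Ca2+ dye 60 min at 37 °C. After 30 s equilibration, ligand added over a concentration range; fluorescence read; ΔRFU (max−min) per concentration fitted by nonlinear regression; peak effect recorded; ≥3 independent runs, 4 internal replicates.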

The test system of data set [3] is Mus musculus. The data set is described as follows: Antinociceptive effect in intracerebroventricular dosed ICR-CD1 mouse by tail flick test. In kind it is functional. In outline:
(§3)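 Male ICR-CD1 mice (17–25 g), conscious, given compound i.c.v. in 5 μl (stock in 10% DMSO, diluted to ≤1% DMSO). Radiant-heat tail-flick latency, 10 s cutoff; %MPE = (test−control)/(10−control)×100. Peak time from time course at 10, 20, 30, 60 min. ≥3 groups of 8–10 mice per dose-response curve, each mouse used once; ED50 with 95% CI by nonlinear regression.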

The subject of data set [4] is Mus musculus. The experiment in a line: Toxicity in intracerebroventricular dosed ICR-CD1 mouse assessed as dose tolerance after 24 hrs. In kind it is organism-based. As to conditions: in vivo, icv_or_intrathecal. An outline of the steps: (§4)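 Acute 24 h tolerance in male ICR-CD1 mice by i.c.v. or i.t. route: highest (ED80–90) dose of the day-1 dose-response curve repeated on the same mice 24 h later; tail-flick %MPE compared between days; no significant difference taken as not tolerant.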

The target of data set [5] is Opioid receptors; mu & kappa (Homo sapiens) (UniProt P41145+P35372). The data set is described as follows: Agonist activity at human mu-kappa opioid receptor expressed in HEK cells assessed as induction of intracellular calcium release by FLIPR assay. In kind it is functional, cell-based. As to conditions: HEK293. In outline:
as §2

Data set [6] concerns the target Opioid receptors; delta & kappa (Homo sapiens) (UniProt P41145+P41143). The experiment in a line: Agonist activity at human delta-kappa opioid receptor expressed in HEK cells assessed as induction of intracellular calcium release by FLIPR assay. In kind it is functional, cell-based. As to conditions: HEK293. In outline:
as §2

The subject of data set [7] is Mus musculus. The experiment in a line: Antinociceptive effect in intracerebroventricular dosed ICR-CD1 mouse assessed as peak time effect by tail flick test. In kind it is functional. An outline of the steps:
as §3

Data set [8] deals with Mus musculus. The data set is described as follows: Toxicity in intrathecally dosed ICR-CD1 mouse assessed as dose tolerance after 24 hrs. In kind it is organism-based. As to conditions: in vivo, icv_or_intrathecal. An outline of the steps:
as §4

Data set [9] has as its target Opioid receptors; mu & delta (Homo sapiens) (UniProt P41143+P35372). The experiment in a line: Agonist activity at human mu-delta opioid receptor expressed in HEK cells assessed as induction of intracellular calcium release by FLIPR assay. In kind it is functional, cell-based. As to conditions: HEK293. In outline: as §2
Data set [10] relates to Mus musculus. The data set is described as follows: Antinociceptive effect in intrathecally dosed ICR-CD1 mouse assessed as peak time effect by tail flick test. In kind it is functional. In outline: as §1
In data set [11] the test system is Mus musculus. The data set is described as follows: Antinociceptive effect in intrathecally dosed wild type ICR-CD1 mouse after 20 mins in presence of nor-BNI. In kind it is functional. An outline of the steps:
(§5)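 Wild-type male ICR-CD1 mice dosed intrathecally in 5 μl (≤1% DMSO) with antagonist timed to peak with agonist: NTI 5 nmol/mouse or nor-BNI 2.5 nmol/mouse, each 20 min peak time.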

In data set [12] the test system is Mus musculus. The data set is described as follows: Antinociceptive effect in intrathecally dosed MOR-KO mouse. In kind it is functional, organism-based. In outline: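 MOR-KO mice, 13–15 weeks old, equal males and females, eight per group, given compound intrathecally in 5 μl (≤1% DMSO); antinociception scored by radiant-heat tail-flick as %MPE with 10 s cutoff.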

In data set [13] the test system is Mus musculus. The data set is described as follows: Antinociceptive effect in intrathecally dosed wild type ICR-CD1 mouse after 20 mins in presence of NTI. In kind it is functional. In outline:
as §5

Active and inactive are the calls of the source.

Sequence of Delta-type opioid receptor (Homo sapiens) (P41143 whole entry): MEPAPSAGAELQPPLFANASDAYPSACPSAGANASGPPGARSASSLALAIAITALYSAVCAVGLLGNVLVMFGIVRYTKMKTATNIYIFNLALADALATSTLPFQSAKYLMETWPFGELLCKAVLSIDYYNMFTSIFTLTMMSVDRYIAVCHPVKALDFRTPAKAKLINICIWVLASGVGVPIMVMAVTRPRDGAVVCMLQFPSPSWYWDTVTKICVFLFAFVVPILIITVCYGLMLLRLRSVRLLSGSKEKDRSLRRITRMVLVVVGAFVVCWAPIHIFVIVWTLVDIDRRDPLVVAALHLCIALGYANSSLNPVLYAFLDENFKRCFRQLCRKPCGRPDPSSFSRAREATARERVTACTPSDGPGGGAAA
Sequence of Opioid receptors; mu & kappa (Homo sapiens) (P35372 whole entry, looked up): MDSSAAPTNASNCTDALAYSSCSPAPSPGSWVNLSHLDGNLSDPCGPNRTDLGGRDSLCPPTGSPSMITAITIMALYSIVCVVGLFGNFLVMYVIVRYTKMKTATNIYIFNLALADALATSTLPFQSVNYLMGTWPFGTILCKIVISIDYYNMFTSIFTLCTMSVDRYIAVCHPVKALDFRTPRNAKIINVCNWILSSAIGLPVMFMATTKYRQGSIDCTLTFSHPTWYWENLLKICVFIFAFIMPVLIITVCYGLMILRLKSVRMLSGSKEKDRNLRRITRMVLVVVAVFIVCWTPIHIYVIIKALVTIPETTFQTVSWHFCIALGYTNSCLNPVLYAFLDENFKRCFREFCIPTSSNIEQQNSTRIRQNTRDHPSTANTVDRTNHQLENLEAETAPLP
Sequence of Opioid receptors; mu & kappa (Homo sapiens) (P41145 whole entry, looked up): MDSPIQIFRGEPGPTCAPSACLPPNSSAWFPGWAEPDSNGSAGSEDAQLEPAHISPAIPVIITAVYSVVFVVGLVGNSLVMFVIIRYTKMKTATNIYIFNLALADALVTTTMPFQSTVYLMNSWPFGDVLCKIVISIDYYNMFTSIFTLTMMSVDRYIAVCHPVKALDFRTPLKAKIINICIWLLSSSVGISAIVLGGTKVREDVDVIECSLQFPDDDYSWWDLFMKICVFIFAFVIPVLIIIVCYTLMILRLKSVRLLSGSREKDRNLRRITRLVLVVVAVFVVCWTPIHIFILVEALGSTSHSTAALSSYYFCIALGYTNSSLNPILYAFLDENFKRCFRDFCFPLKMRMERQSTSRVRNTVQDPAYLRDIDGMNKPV
Sequence of Opioid receptors; mu & delta (Homo sapiens) (P35372 whole entry, looked up): as the sequence (P35372 whole entry, looked up) above
Sequence of Opioid receptors; mu & delta (Homo sapiens) (P41143 whole entry, looked up): as the sequence (P41143 whole entry) above
Sequence of Opioid receptors; delta & kappa (Homo sapiens) (P41143 whole entry, looked up): as the sequence (P41143 whole entry) above
Sequence of Opioid receptors; delta & kappa (Homo sapiens) (P41145 whole entry, looked up): as the sequence (P41145 whole entry, looked up) above

On to `O=C(N[C@@H]1CC[C@@]2(O)[C@H]3Cc4ccc(O)c5c4[C@@]2(CCN3CC2CC2)[C@H]1O5)c1cccc2ncccc12`, for which the MPE result in the data set on Mus musculus [1] and with Mus musculus [3] was “<=60%” in each case. Further, the outcome in data set [2] was inactive.
For the molecule `O=C(N[C@@H]1CC[C@@]2(O)[C@H]3Cc4ccc(O)c5c4[C@@]2(CCN3CC2CC2)[C@H]1O5)c1cccc2ccccc12`, in the data set on Mus musculus [4], the Activity entry is recorded as “Toxic”. For the same molecule, the ED50 in the data set on Mus musculus [1] is listed as 20.9 pmol. Also, the result in [5] and in data set [6] was Active. For the same molecule, the MPE entry in the data set with Mus musculus [3] is “<=60%”.
Regarding `O=C(N[C@@H]1CC[C@@]2(O)[C@H]3Cc4ccc(O)c5c4[C@@]2(CCN3CC2CC2)[C@H]1O5)c1nccc2ccccc12`, the Time is on record as 10 min with Mus musculus [7] and 20 min with Mus musculus [10]. For the same molecule, the ED50 in the data set on Mus musculus [1] was determined as 1408 pmol; in the data set on Mus musculus [3], 2070 pmol. In addition, the outcome in data set [5] and in [9] was Active. Besides, the Activity result with Mus musculus [8] is “Non-toxic”. The outcome in [2] was inactive.
Turning to `O=C(N[C@@H]1CC[C@@]2(O)[C@H]3Cc4ccc(O)c5c4[C@@]2(CCN3CC2CC2)[C@H]1O5)c1ccc2cc(F)ccc2c1`, the ED50 in the data set with Mus musculus [11] worked out at 2.5 nmol; with Mus musculus [1], 81.1 pmol; with Mus musculus [13], 5 nmol. In the data set on Mus musculus [12], the outcome was inactive. Moreover, in the data set with Mus musculus [8], the Activity result was “Non-toxic”. For the same molecule, in data set [2], the outcome was Active. The Time in the data set with Mus musculus [10] amounted to 20 min. Also, in the data set with Mus musculus [3], the MPE result is “<=60%”.
With `O=C(N[C@H]1CC[C@@]2(O)[C@H]3Cc4ccc(O)c5c4[C@@]2(CCN3CC2CC2)[C@H]1O5)c1ccc2ccccc2c1`, the MPE entry with Mus musculus [1] and with Mus musculus [3] was “<=60%” in each case. Also, in data set [5], the outcome was inactive.
Consider `O=C(N[C@@H]1CC[C@@]2(O)[C@H]3Cc4ccc(O)c5c4[C@@]2(CCN3CC2CC2)[C@H]1O5)c1cnc2ccccc2n1`, for which the ED50 in the data set with Mus musculus [1] turned out to be 50.8 pmol; with Mus musculus [3] it was 757.2 pmol. Also, the result in data set [5] and in data set [9] was Active. Moreover, the Activity entry in the data set with Mus musculus [8] is on record as “Non-toxic”. The outcome in [2] was inactive. Further, the Time in the data set with Mus musculus [10] was found to be 5 min.
Turning to `CN(C(=O)c1ccc2ccccc2c1)[C@@H]1CC[C@@]2(O)[C@H]3Cc4ccc(O)c5c4[C@@]2(CCN3CC2CC2)[C@H]1O5`, the MPE result in the data set with Mus musculus [1] and in the data set on Mus musculus [3] was “<=60%” each time. For the same molecule, the result in data set [5] was inactive. In [2], the result was Active.
With `COc1cc2ccccc2cc1C(=O)N[C@@H]1CC[C@@]2(O)[C@H]3Cc4ccc(O)c5c4[C@@]2(CCN3CC2CC2)[C@H]1O5`, the Activity result was “Toxic” with Mus musculus [4] and “Non-toxic” in the data set on Mus musculus [8]. Also, the ED50 with Mus musculus [1] worked out at 115.1 pmol; in the data set on Mus musculus [3] it was 312.4 pmol. In data set [2], the result was Active. Further, the Time in the data set on Mus musculus [10] was found to be 5 min.
For `Cl.O=C(N[C@@H]1CC[C@@]2(O)[C@H]3Cc4ccc(O)c5c4[C@@]2(CCN3CC2CC2)[C@H]1O5)c1ccc2ccccc2c1`, the figures for the Activity entry with Mus musculus [4] and in the data set with Mus musculus [8] were “Toxic” and “Non-toxic”, respectively. For the same molecule, the results for the Time in the data set on Mus musculus [7] and in the data set with Mus musculus [10] were 20 min and 5 min, respectively. The figures for the ED50 in the data set with Mus musculus [1] and in the data set on Mus musculus [3] were 18.7 pmol and 2060 pmol, respectively. Besides, in [5], the result was Active.
Turning to `COc1ccc2cc(C(=O)N[C@@H]3CC[C@@]4(O)[C@H]5Cc6ccc(O)c7c6[C@@]4(CCN5CC4CC4)[C@H]3O7)ccc2c1`, the Time was found to be 10 min with Mus musculus [7] and 5 min with Mus musculus [10]. The MPE entry with Mus musculus [1] and with Mus musculus [3] was “<=60%” throughout.

The record behind these values is ChEMBL document CHEMBL2069268, “Opioid activity of spinally selective analogues of N-naphthoyl-β-naltrexamine in HEK-293 cells and mice” (J Med Chem, 2012).
